Compound activity deposited in PubChem by The Scripps Research Institute Molecular Screening Center.
This is a sample that favours compounds with a hit; in the whole collection about 2.9% have one here.
M1 PAM parental = counter-screen for M1 PAMs: effect in parental CHO-K1 cells; activation, % at 3 µM; ATP EC20, Fluo-8 calcium fluorescence; 0% at ATP EC20, 100% at ATP max; 360,000 compounds, 0.02% hits;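 active means activation above the run cutoff, the mean activation of all test compounds plus 3 SD, cut at about 40% in these data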;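 further: peak over basal fluorescence ratio in a 140 s read after ATP addition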
CHO parental Ca = counter-screen for OX1R antagonists: effect in parental CHO cells | 330,000 compounds, 0.63% hits | parental CHO-K1, ATP-induced calcium, Fluo-8 fluorescence | inhibition, % at 5.6 µM;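 active means inhibition above that plate's mean sample inhibition plus 3 SD, cut at about 26% in these data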
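test system = CHO parental line | reagent = ATP stimulus | measured by = intracellular calcium via Fluo-8 no-wash fluorescent dye | control set = ATP and no-ATP DMSO wells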
OX1R antag-1 = human HCRTR1 antagonism; CHO/OX1R cells, Fluo-8 calcium fluorescence, orexin A; inhibition, % at 5 µM; 330,000 compounds, 0.43% hits; AID 434989;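 active means inhibition above its plate's threshold, mean inhibition of all tested compounds on the plate plus 3 SD, cut at about 37% in these data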
Target sequence (O43613 whole entry, looked up): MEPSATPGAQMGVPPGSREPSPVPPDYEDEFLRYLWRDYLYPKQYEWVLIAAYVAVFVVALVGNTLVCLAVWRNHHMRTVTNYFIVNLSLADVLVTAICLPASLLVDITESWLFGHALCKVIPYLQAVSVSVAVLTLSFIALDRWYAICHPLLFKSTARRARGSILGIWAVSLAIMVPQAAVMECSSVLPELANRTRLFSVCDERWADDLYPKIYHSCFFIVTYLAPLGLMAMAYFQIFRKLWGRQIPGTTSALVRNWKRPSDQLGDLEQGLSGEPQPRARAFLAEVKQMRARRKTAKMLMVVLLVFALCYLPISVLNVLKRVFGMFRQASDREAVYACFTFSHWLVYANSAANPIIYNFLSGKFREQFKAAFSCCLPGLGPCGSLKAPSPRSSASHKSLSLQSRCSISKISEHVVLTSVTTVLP
CHO-K1 Ca antag = counter-screen for M1 antagonists: effect in parental CHO-K1 cells; ATP-induced calcium, Fluo-8 fluorescence; 360,000 compounds, 0.6% hits; inhibition, % at 3 µM; AID 602250;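 active means inhibition above a per-plate cutoff, the plate's mean sample inhibition plus 3 SD, cut at about 24% in these data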
CHO-K1 Ca ag = counter-screen for M1 agonists: effect in parental CHO-K1 cells; AID 602248; Fluo-8 calcium fluorescence; scaled to maximal ATP response, vehicle zero; activation, % at 3 µM; 360,000 compounds, 0.48% hits; in the data active means activation above about 15%;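 further: untransfected CHO-K1 host cells lacking M1 receptor as counterscreen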
OX1R antag-2 = antagonists of human orexin 1 receptor (OX1R); OX1R-expressing cells, FRET antagonist read-out; inhibition, % at 6.6 µM; 330,000 compounds, 1.8% hits; in the data active means inhibition mostly above about 38%, no sharp cut-off; inactive means mostly below about 40%
Large screens that a line does not name were inactive.

O=C(c1cc(COc2ccc(F)cc2Cl)on1)N1CCN(C2CCCCC2)C(=O)C1	CHO-K1 Ca ag 20.9
Cc1ccc(C)c(C(C)NC(=O)Cc2cccs2)c1 (stereo not drawn)	none
CCNC(=O)C1CCCN(C(=O)c2cccc(Cl)c2)CC1 (stereo not drawn)	none (no result: CHO parental Ca, OX1R antag-1, OX1R antag-2)
O=[N+]([O-])c1ccc2c(c1)C(N1CCN(CCO)CC1)Cc1ccc(F)cc1S2 (stereo not drawn)	none (no result: CHO parental Ca, OX1R antag-1, OX1R antag-2)
CCOC(=O)C1=C(COC(=O)C(C)(C)Oc2ccc(Cl)cc2)NC(=O)NC1C (stereo not drawn)	none
Oc1ccc(-c2cnc3c(Nc4cccc(OC(F)(F)C(F)F)c4)nccn23)cc1	none (no result: CHO parental Ca, OX1R antag-1, OX1R antag-2)
CCCCSCc1nc2nc(Cl)c(Cl)nc2[nH]1	none (no result: CHO parental Ca, OX1R antag-1, OX1R antag-2)
CC1CCN(S(=O)(=O)c2ccc3c(c2)N(CC(=O)NCCN2C(C)CCCC2C)C(=O)CS3)CC1 (stereo not drawn)	none
Cn1cnc2c(=O)sc3ccccc3c21	none
COc1cccc(-c2cnc(C(O)c3c(C)ccc4ccccc34)[nH]2)c1 (stereo not drawn)	CHO-K1 Ca ag 19.6 (no result: CHO parental Ca, OX1R antag-1, OX1R antag-2)
O=C(CCc1nc2ccccc2c(=O)[nH]1)Nc1nc(-c2cccs2)cs1	CHO-K1 Ca ag 17.8
COc1ccc(N(CC(=O)N/N=C(\C)CCc2ccccc2)S(=O)(=O)c2ccc(C)cc2)cc1	none
N#C/C(=N\Nc1cccc(C(F)(F)F)c1)C(=O)c1csc(-c2cccnc2)n1	CHO-K1 Ca antag 24.1
O=C(O)CC/C(=N/NC(=O)c1ccc(-c2ccccc2)cc1)c1ccccc1	none
COc1cc2[nH]c3c(=O)n4c(nc3c2cc1OC)SCCC4	none
CCn1c(SCC(=O)Nc2nc(C)c(C)s2)nc2cccnc21	OX1R antag-2 74.6
CCC1c2ccc(C)n2CCN1C(=O)Nc1ccc(F)cc1 (stereo not drawn)	CHO-K1 Ca antag 26
Cc1ccccc1C(=O)NNC(=S)NC(=O)c1ccc(Cl)cc1Cl	CHO-K1 Ca ag 89
COc1ccc(NC(=O)CCN2CCN(S(=O)(=O)c3cc(Cl)ccc3OC)CC2)cc1	M1 PAM parental 62.2
Cc1[nH]c2ccccc2c1/C=N/NC(=O)c1cc(-c2cccs2)[nH]n1	OX1R antag-2 57.2
COc1cc(/C=N/Nc2snc(SC)c2C#N)ccc1O	OX1R antag-2 80.7
CC(C)Cn1c(N)c(C(=O)COC(=O)COc2cccc(C(F)(F)F)c2)c(=O)n(C)c1=O	CHO-K1 Ca ag 15
CCOc1ccc(CCNC(=O)C2CCCN(S(=O)(=O)N3CCCCC3)C2)cc1OCC (stereo not drawn)	none (no result: CHO parental Ca, OX1R antag-1, OX1R antag-2)
COc1ccc([C@H]2C(C(=O)O)=C[C@@H](C(C)(C)C)N2S(=O)(=O)c2ccccc2)cc1	none
Cc1cccc(C)c1-n1nnnc1C1c2ccccc2C(=O)N1CCc1ccc(O)cc1 (stereo not drawn)	none (no result: CHO parental Ca, OX1R antag-1, OX1R antag-2)
CN1CCN(c2ccc(C(F)(F)F)cc2NC(=O)Nc2ccccc2)CC1	CHO-K1 Ca ag 21
O=S(=O)(Nc1ccc(F)cc1)c1ccc(S(=O)(=O)N2CCOCC2)cc1	CHO-K1 Ca ag 34
O=C(NNC(=O)c1cc(-c2cccnc2)nc2ccccc12)Nc1ccc(Cl)cc1	CHO parental Ca 59, CHO-K1 Ca antag 29
O=C(NC1CC2CCCC(C1)N2Cc1cccs1)c1ccc([N+](=O)[O-])cc1 (stereo not drawn)	none (no result: M1 PAM parental, CHO-K1 Ca antag, CHO-K1 Ca ag)
CCC1Sc2ccc(S(=O)(=O)CCC(=O)Nc3ccc(NC(C)=O)cc3)cc2NC1=O (stereo not drawn)	none
CC[n+]1c(/C=C/N(C)c2ccccc2)n(-c2ccccc2)c2ccc(-c3nc4ccccc4s3)cc21	CHO parental Ca 68.6, OX1R antag-1 79.4, CHO-K1 Ca antag 34.2, OX1R antag-2 41.6
O=[N+]([O-])c1cc(S(=O)(=O)N2CCCC2)ccc1NCCCN1CCOCC1	OX1R antag-2 51
O=Nc1c(O)[nH]c2ccc(F)cc12	none
Cc1ccc(C(=O)NCC2CCCN2S(=O)(=O)c2ccc(C)cc2)cc1 (stereo not drawn)	none
COc1ccc(S(=O)(=O)N2CCOCC2)cc1NC(=O)CO/N=C/c1ccccc1OC(F)F	CHO-K1 Ca ag 15.1
CCOC(=O)c1ccc(/C=N/O)[n+](Cc2ccccc2)c1	OX1R antag-2 60
CC(CC(=O)Nc1ncc([N+](=O)[O-])s1)c1ccccc1 (stereo not drawn)	OX1R antag-2 35
O=C1CSc2cc(Cl)ccc2N1	none (no result: CHO parental Ca, OX1R antag-1, OX1R antag-2)
Cc1cc(-c2nc3ccccc3o2)c2ccccc2n1	OX1R antag-2 45
O=C(Nc1ncccn1)c1ccc([N+](=O)[O-])o1	OX1R antag-2 41.1
